MrgX1 agonist: activates human MrgX1 receptor signaling; B-score at 10 µM; Q96LB2; hit rate 0.44% among 310,000; MrgX1-HEK293 cells, Fluo-4 calcium fluorescence, agonist mode; stronger effect = higher value; AID 588627;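 active = calcium response B-score plate-corrected fluorescence ratio at least 3 library SD, with starting fluorescence B-score inside 5 SD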
Target sequence (Q96LB2 whole entry, looked up): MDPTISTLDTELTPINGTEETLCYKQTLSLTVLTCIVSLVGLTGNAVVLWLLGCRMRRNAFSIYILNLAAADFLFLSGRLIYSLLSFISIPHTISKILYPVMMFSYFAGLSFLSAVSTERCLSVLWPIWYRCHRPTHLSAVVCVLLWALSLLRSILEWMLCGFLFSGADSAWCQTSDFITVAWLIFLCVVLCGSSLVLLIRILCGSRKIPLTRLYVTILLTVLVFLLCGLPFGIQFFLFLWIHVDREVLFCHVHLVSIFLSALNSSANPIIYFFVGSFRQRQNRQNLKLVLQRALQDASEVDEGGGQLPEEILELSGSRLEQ
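Test system: HEK293 cells stably expressing human MrgX1 receptor; amount: 15,000 cells per well; doses: compound delivered in addition one of three; times: overnight plating before 1 h dye loading; detection: Fluo-4 NW calcium-flux fluorescence, kinetic read; read-out basis: B-scored fluorescence response ratio; controls: positive and negative controls per plate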
RGS4 act: potentiators or activators of RGS4. B-score at 10 µM. hit rate 0.92% among 310,000. HEK293 M3R/inducible RGS4, carbachol calcium flux Fluo4; stronger effect = lower value;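 active = B-score of the integrated calcium signal more than 4 SD below the library mean, with starting fluorescence not abnormally high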;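 also: negative B-score means reduced calcium response which marks RGS4 activation or potentiation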
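Test system: HEK293 cells with stable M3R and inducible RGS4; also added: carbachol at ECmax as muscarinic agonist stimulus; schedule: dye loading 30 min 37 °C, buffer rest 30 min RT; technique: kinetic calcium fluorescence imaging with Fluo4-AM dye, 2 µM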
RGS4 inh: inhibitors of human RGS4 | HEK293 M3R/RGS4 inducible, Fluo-4 calcium flux; stronger effect = higher value; triggered by carbachol at its EC20 | B-score at 10 µM | P49798 | AID 463165 | hit rate 0.45% among 310,000;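 active = B-score, a plate-corrected calcium signal, over three deviations above library mean, with baseline fluorescence within five deviations of library mean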;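 also: RGS4 expression induced by doxycycline in cells with stable M3 receptor; B-score is computed from the integrated fluorescence ratio over baseline after carbachol; higher B-score means a larger calcium signal and so more RGS4 inhibition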
Target sequence (P49798 whole entry, looked up): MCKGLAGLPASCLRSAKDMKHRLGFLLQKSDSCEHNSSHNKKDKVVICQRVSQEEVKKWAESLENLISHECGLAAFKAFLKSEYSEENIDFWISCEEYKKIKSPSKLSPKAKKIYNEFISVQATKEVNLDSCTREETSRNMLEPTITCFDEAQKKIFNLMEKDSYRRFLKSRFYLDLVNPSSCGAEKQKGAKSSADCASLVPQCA
MrgX1 PAM: human MrgX1 positive allosteric modulation, primary screen; Q96LB2; MrgX1-HEK293, Fluo-4 calcium flux, FDSS; stronger effect = higher value; B-score at 10 µM; hit rate 0.63% among 310,000; AID 588675;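 active = plate-corrected calcium response at least 3 library SD above typical, normal starting fluorescence, not activating the receptor alone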;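 also: compound read alongside a low EC10 to EC30 dose of BAM8-22 agonist; peak minus trough fluorescence over baseline measured at the second addition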
MrgX1 antagonist: blocks BAM8-22 activation of human MrgX1 receptor; hit rate 1.3% among 310,000; MRGX1-HEK293 calcium flux, Fluo-4, BAM8-22 antagonism; stronger effect = lower value; B-score at 10 µM; Q96LB2;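 active = calcium-response B-score plate-corrected more than 3 library SD below zero, starting fluorescence within 5 deviations, no agonist response on first addition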;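 also: peak minus trough fluorescence over baseline after final BAM8-22 challenge near maximal dose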
MrgX1 ant reconf: reconfirmed antagonist of human MrgX1 receptor signaling; shares compounds with MrgX1 antagonist; MrgX1-HEK293, BAM8-22 calcium flux, Fluo-4; stronger effect = lower value; remaining BAM8-22 calcium response % of control (stronger effect = lower value), % at 10 µM; hit rate 19% among 2,300; AID 602420;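 active = remaining agonist calcium response no higher than 100% minus 3 SD of agonist-only control wells, with starting fluorescence near control levels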;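 also: agonist BAM8-22 given at a near maximal EC90 to ECmax level; peak minus minimum fluorescence divided by baseline after agonist addition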
HEK293 Ca flux: MrgX1 antagonist counter-screen hit in parental HEK293 cells; fluorescence ratio F(max-min)/F0 at 10 µM; hit rate 2% among 4,000; AID 624111; shares compounds with MrgX1 antagonist; Fluo-4 calcium fluorescence, FDSS;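 active = duplicate-averaged calcium fluorescence ratio at least three times the standard deviation of buffer wells, a nonspecific response in parental cells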
HEK293 Ca counter: counter-screen for MrgX1 allosteric activators: effect in parental HEK293 cells. shares compounds with MrgX1 antagonist. parental HEK293 calcium flux, Fluo-4 fluorescence ratio; stronger effect = higher value. fluorescence ratio F(max-min)/F0 at 10 µM. hit rate 0.4% among 4,000. AID 624114;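 active = calcium fluorescence ratio, averaged over duplicates, at least 3 SD of the buffer-well ratio, meaning a nonspecific response in receptor-free cells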;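 also: untransfected parental HEK293 lacking MrgX1 used as counterscreen for MrgX1 allosteric activators; fluorescence change taken during the second addition on a kinetic imager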
HEK293 Ca cntr2: activity in parental HEK293 cells lacking MrgX1 receptor; shares compounds with MrgX1 antagonist; Fluo-4 calcium fluorescence (FDSS); stronger effect = higher value; fluorescence ratio F(max-min)/F0 at 10 µM; hit rate 8.7% among 4,000; AID 624115;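 active = calcium fluorescence ratio at least three times the spread of buffer wells, meaning a non-specific response in parental cells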
Starred values were filed as active, the others as inactive; i = inactive; · = no result given. Most compounds without a hit are left out; they make up all but 3.5% or so of the library.

SMILES	MrgX1 agonist	RGS4 act	RGS4 inh	MrgX1 PAM	MrgX1 antagonist	MrgX1 ant reconf	HEK293 Ca flux	HEK293 Ca counter	HEK293 Ca cntr2
COc1ccc(Cl)cc1N1C(=O)c2cccnc2C1=O	i	i	i	i	i	·	·	·	·
COCC(=O)Nc1ccc2c(c1)OCC(=O)N2Cc1ccccc1F	i	i	i	i	i	·	·	·	·
O=[N+]([O-])c1ccc(/C([O-])=C(/C(=S)NCc2ccco2)[n+]2ccccc2)cc1	i	i	i	i	i	·	·	·	·
O=C(Cc1ccccc1)NC(=S)Nc1ccc(OC(F)F)cc1	i	i	i	i	i	·	·	·	·
Cc1nc2c(ccc3nc(NC(=O)c4ccc5c(c4)OCCO5)sc32)s1	i	i	i	i	-10.3*	79.1%*	i	i	i
CC(C)Nc1nc(-c2ccncc2)nc(-c2ccccc2)c1C#N	i	i	i	i	i	·	·	·	·
c1ccc(-n2cnc3cc(NCc4cccs4)ccc32)cc1	i	i	i	i	i	·	·	·	·
O=C(Nc1cccs1)Nc1ccccc1Br	i	i	i	i	i	·	·	·	·
N#CC1(NC(=O)CN2CCN(S(=O)(=O)c3ccccc3F)CC2)CCCC1	i	i	i	i	-4.92*	i	i	i	i
COc1ccc(OC)c(N=CC2=C(O)CC(C)(C)CC2=O)c1	i	i	i	i	i	·	·	·	·
CSc1cccc(CN2CCN(Cc3ccccc3)C(CCO)C2)c1 (centres undefined)	i	i	i	i	-5.16*	82.9%*	i	i	i
Cc1ccc(N2C(=O)c3ccccc3NC2C(C)Cc2ccc3c(c2)OCO3)cc1 (centres undefined)	i	i	i	i	-5.13*	i	i	i	i
Cc1nc(NCc2ccccn2)c2c3c(sc2n1)CCCC3	i	i	i	i	-5.23*	i	i	i	i
Cc1ccc2nc(SCCC#N)nc(C)c2c1	i	i	i	i	-8.06*	i	i	i	i
Cc1ccc(S(=O)(=O)CCC(=O)Nc2ccccc2C)cc1	i	i	i	i	i	·	·	·	·
Cc1cc(/C=C(\C#N)c2nc3ccccc3[nH]2)c(C)n1C	i	i	i	i	i	·	·	·	·
Cc1ccc(Cn2ccsc2=NC(=O)COC(=O)c2ccc(O)cc2O)cc1	i	i	i	i	-7.74*	i	i	i	i
O=C(CSc1ncccn1)NCc1cccs1	i	i	i	i	i	·	·	·	·
Nc1ncnc2c1ncn2CCN1CCCCC1	i	i	i	i	-5.72*	i	i	i	i
Nc1cc(=O)[nH]c(SCc2nnnn2-c2ccc(Cl)cc2)n1	i	i	i	i	-6.87*	i	i	i	i
COc1cc(-c2nnc(-c3ccccc3)o2)cc(OC)c1OC	i	i	i	i	-4.86*	i	i	i	i
c1cncc(-c2nnc3n2N=C(c2cccs2)CS3)c1	i	i	i	i	-4.71*	i	i	i	i
CN(C)CCCC(C)(O)C(Cc1ccccc1)c1ccccc1 (centres undefined)	i	i	i	i	-6.51*	i	i	i	i
CN(C)c1ccc(N2C(=NC(=O)CCC3CCCC3)SC3CS(=O)(=O)CC32)cc1 (centres undefined)	i	i	i	i	i	·	·	·	·
COc1ccc(-c2cc(-c3ccccc3)nc(-c3ccc4c(c3)NC(=O)CO4)c2)cc1	i	i	i	i	-5.86*	i	i	i	i
SMILES	MrgX1 agonist	RGS4 act	RGS4 inh	MrgX1 PAM	MrgX1 antagonist	MrgX1 ant reconf	HEK293 Ca flux	HEK293 Ca counter	HEK293 Ca cntr2
N=c1c(S(=O)(=O)c2ccc(Br)cc2)cc2c(=O)n3ccccc3nc2n1Cc1ccco1	i	i	i	i	-4.56*	82.2%*	i	i	i
Cc1cccc(NC(=O)COC(=O)c2cccs2)c1C	i	i	i	i	i	·	·	·	·
Cn1c(O)c(N=Nc2nc(-c3ccccc3)cs2)c2ccccc21	i	i	i	i	i	·	·	·	·
Cn1c(=O)c2c(nc(CN3CCOCC3)n2CCc2ccccc2)n(C)c1=O	i	i	i	i	-4.88*	i	i	i	i
Cc1ccccc1CSc1nnc([C@@H]2CCCN2)o1	i	i	i	i	i	·	·	·	·
Cc1ccc(NC(=O)COC(=O)C2CCC2)cc1S(=O)(=O)N1CCCCC1	i	i	i	i	-5.38*	84.1%*	i	i	i
CCOC(=O)c1cnc(-n2nc(C)cc2C)nc1NC1CCCCC1	i	i	i	i	-4.86*	66.7%*	i	i	i
CSc1ccccc1NC(=O)c1cc(-c2cccnc2)nc2ccc(Br)cc12	i	i	i	i	i	·	·	·	·
O=C(O)c1nccnc1C(=O)Nc1ccc(Cl)cn1	i	i	i	i	i	·	·	·	·
Cc1ccc(NC(=O)Cc2c(Cl)cccc2Cl)cc1S(=O)(=O)N(C)C	i	i	i	i	-19.1*	i	i	i	i
COc1ccc(C(=O)COC(=O)CCN2C(=O)C3C4CC(C(Br)C4Br)C3C2=O)cc1 (centres undefined)	i	i	i	i	-5.41*	i	i	i	i
CCc1nnc(NC(=O)c2nc(S(=O)(=O)Cc3ccc(C)cc3)ncc2Cl)s1	i	i	i	i	-7.15*	73.3%*	i	i	i
CN(Cc1ccccc1)C(=O)c1ccc(NC(=O)c2ccccc2)cc1	i	i	i	i	-5.53*	i	i	i	i
CC1(C)CC(=O)c2c(-c3cccs3)n[nH]c2C1	i	i	i	i	-5.43*	i	i	i	i
Cc1ccc(S(=O)(=O)Oc2ccc(C3C4=C(CCCC4=O)N(CCC(=O)O)C4=C3C(=O)CCC4)cc2Cl)cc1	i	i	i	i	i	·	·	·	·

Screening data (PubChem BioAssay)
